HUVEC inhibit – human endothelial cell proliferation inhibition. HUVEC proliferation, CellTiter-Glo luminescence, 72 h; stronger effect = lower value. viability, % at 10 µM (by protocol). actives 1.1% (n = 86,000). AID 648;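 active = viability at or below 30%; inactive = viability above 30%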;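 also: 100% = median luminescence of DMSO-only cell control wells on each plate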
H69AR inhibit – growth inhibitors of human H69AR lung tumor cells. actives 6% (n = 85,000). H69AR lung tumor viability, ATP luminescence, 72 h; stronger effect = lower value. viability, % at 10 µM. AID 598;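 active = viability at or below 40%; inactive = viability above 40%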;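 also: multidrug resistant small cell line overexpressing MRP-1 efflux transporter; 100% = mean luminescence of untreated control wells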
HCT116 PTEN-null – PTEN-deleted cell growth suppression; HCT116 PTEN-null viability, CellTiter-Glo, 60 h; stronger effect = lower value; viability, % at 10 µM; actives 1.2% (n = 140,000); AID 827;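 active = viability at or below a set limit, 4 SD under the median of all tested compounds, cut at about 3.7% in these data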;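 also: PTEN knockout HCT116 line with beta catenin targeted HCT116 as companion control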
Lung fibro prol – blocks proliferation of human lung fibroblasts | LL 47 human lung fibroblast viability, ATP luminescence; stronger effect = lower value | viability, % at 10 µM | actives 1.1% (n = 85,000) | AID 719;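 active = viability at or below 50% in the single dose screen; inactive = viability above 50%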;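 also: compound exposure lasted 72 h before the ATP readout; 100% = median luminescence of untreated cell-only wells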
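Test system: LL 47 human lung fibroblasts / Incubation: 72 h compound exposure at 37 °C after overnight plating / Technique: luminescent ATP detection, CellTiter-Glo / Compound dosing: 0.1% DMSO in all compound wells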
HCT116 bCat-KO – beta-catenin-lacking colon tumor cell growth suppression; HCT116 beta-catenin knockout viability, CellTiter-Glo, 60 h; stronger effect = lower value; viability, % at 10 µM; actives 1.5% (n = 140,000); AID 818;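 active = viability at or under a set limit, the compound median less 4 SD, cut at about 6% in these data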;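 also: 0% = Hyamine 1622 control at 20 µM and 100% = untreated cell control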
The depositor's hits bear a star; / = not tested or not shown. This is one part of a sample in which hits are shown more often than they occur.

SMILES	HUVEC inhibit	H69AR inhibit	HCT116 PTEN-null	Lung fibro prol	HCT116 bCat-KO
Cc1ccc(NC(=O)CCNS(=O)(=O)c2cc(Br)cnc2N)cc1Cl	/	/	87	/	84
CCOc1ccc(-c2[nH]ncc2-c2ccc(OC)c(OC)c2)c(O)c1	67	14*	25	59	22
Cc1cccc(N2CCN(S(=O)(=O)c3ccc(S(=O)(=O)N4CCCC4)cc3)CC2)c1C	65	16*	77	55	89
O=C(Sc1nnnn1C1CCCCC1)c1cccs1	106	35*	110	/	103
N#CC1=C(N)C(C#N)(C#N)C2(CCC3(CC2)OCCO3)C2CC3(CC=C12)OCCO3 (stereo not given)	94	97	92	108	91
CC(C)(C)c1ccc(-c2nnc(SCC(=O)O)n2N)cc1	97	88	100	44*	91
COc1ccc(S(=O)(=O)NCC(=O)N(CC(=O)NCC2CCCO2)c2cc(C)ccc2C)cc1 (stereo not given)	105	37*	120	95	104
CCOc1cc(/C=C(\C#N)c2[nH]nc(N)c2C#N)ccc1O	64	37*	84	82	79
N=c1c(C(=O)NCc2ccccc2)cc2c(=O)n3ccccc3nc2n1Cc1ccco1	78	39*	16	81	11
COc1ccc(C(=O)N2c3ccccc3C=CC2C#N)cc1 (stereo not given)	/	/	38	/	28
CCN1C(=O)/C(=C2\C=Cc3ccccc3N2CC)SC1=S	/	/	85	/	96
C=CCOc1ccc(C2C(C#N)=C(N)N(Nc3ccccc3)C3=C2C(=O)CCC3)cc1OC (stereo not given)	/	/	57	/	57
O=C(OCC(=O)c1ccc(Cl)s1)c1ccc2ccccc2n1	/	/	96	/	92
O=S(=O)(Nc1ccc(Cl)c(C(F)(F)F)c1)c1cnc[nH]1	101	102	98	100	95
O=C(CO/N=C/c1ccccc1)N1c2ccccc2Oc2ccccc21	97	88	82	92	81
Cc1ccnc(NC(=O)CCCOc2cc(=O)n(C)c3ccccc23)c1	/	/	2.9*	/	5.4*
O=C(Nc1nnc(-c2ccc3c(c2)CCCC3)o1)C1CCCCC1	70	49	59	80	43
Cc1ccc2nc(N(CCCN(C)C)C(=O)c3cc4ccccc4oc3=O)sc2c1	/	/	90	/	84
CCOc1ccc(NC2=NCC(=O)N2CCc2ccccc2)cc1	88	97	85	97	94
Cc1cc(C)cc(OCC(=O)OC/C(O)=C(\C#N)c2nc3ccccc3[nH]2)c1	/	/	6	/	3.9*
Cc1cccc(-c2nnc3n2N=C(c2ccc(Br)cc2)CS3)c1	72	52	/	78	/
COc1ccc(-c2cc(-c3ccccc3)c(C#N)c(S(C)(=O)=O)n2)cc1	26*	3.6*	0.9*	71	1.1*
COc1cc2c(cc1OC)C(c1ccc3c(c1)OCO3)C1=C(CC(C)(C)CC1=O)N2 (stereo not given)	81	63	74	96	79
CCCCN(C)C(=O)CCC(=O)NNc1nc2ccccc2c2nc(C)nn12	/	/	98	/	96
CC1CCN(S(=O)(=O)c2ccc(NC(=O)CN3CCOCC3)cc2)CC1	108	102	95	109	103
SMILES	HUVEC inhibit	H69AR inhibit	HCT116 PTEN-null	Lung fibro prol	HCT116 bCat-KO
Cc1cccc(N2CCN(C(=O)c3cc4n(n3)C(C(F)(F)F)CC(c3ccco3)N4)CC2)c1C (stereo not given)	/	/	3.5*	/	2.2*
COc1cccc(OC)c1-c1nn2c(-c3ccccc3Cl)nnc2s1	78	69	85	92	85
Cc1ccnc(NS(=O)(=O)c2ccc(N)cc2)n1	101	103	89	98	104
O=C(CCc1ccc(S(=O)(=O)N2CCOCC2)cc1)N/N=C/c1ccc(O)c(O)c1O	/	/	105	/	97
Cc1cccn2c(=O)c3cc(C(=O)NCc4ccco4)c(=N)n(C(C)C)c3nc12	94	70	71	100	68
CCOC(=O)c1[nH]c(C)c(/C(O)=C2\C(=O)C(=O)N(CCN(C)C)C2c2ccc(C)o2)c1C (stereo not given)	75	19*	35	97	32
O=C(Cn1ccc2ccccc2c1=O)NCCC(=O)Nc1ccc2c(c1)OCCO2	93	98	97	107	100
Cc1ccc(NC(=O)NC2CCN(CC(=O)Nc3nccs3)CC2)cc1	98	75	112	100	103
CC12CC(c3ccccc3O1)N(C(=O)c1ccco1)C(=S)N2c1ccc(F)cc1 (stereo not given)	60	6.4*	55	87	66
CS(=O)(=O)Cc1nc2ccccc2oc1=O	112	22*	47	107	54
